M5 PAM: positive allosteric modulators of human muscarinic M5 receptor; activation, % at 3 µM; 360,000 tested, 0.3% active; CHO-K1 hM5, Fluo-8 calcium, ACh EC20 PAM; 0% = ACh EC20, 100% = ACh EC100; P08912;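 active = activation above the run cutoff, the mean activation of all test compounds plus 3 SD, cut at about 18% in these data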
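Assay system: CHO-K1 hM5 cells / Incubation: Fluo-8 loading 80 min at 37 °C plus 30 min room temperature / Technique: Fluo-8 calcium dye fluorescence, kinetic read / Repeats: single replicate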
M5 ag: agonists of human muscarinic M5 receptor (CHRM5) | P08912 | CHO-K1 hM5 cells, Fluo-8 calcium fluorescence; 0% DMSO wells, 100% maximal acetylcholine response | activation, % at 3 µM | 360,000 tested, 0.19% active | AID 624037;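 active = activation above the run's mean over test compounds plus 3 SD, cut at about 23% in these data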;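 note: signal is peak over basal fluorescence ratio across the kinetic read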
CHRM1 antagonist: antagonists of human M1 muscarinic receptor | 360,000 tested, 1.3% active | inhibition, % at 3 µM | CHO-K1 hM1, Fluo-8 calcium fluorescence, ACh EC80 antagonist;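 active = percent inhibition above its own plate's cutoff, namely the mean of that plate's compound wells plus 3 SD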;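 note: peak over basal fluorescence ratio during 140 s after agonist addition; 0% = ACh EC80 plus DMSO and 100% = DMSO alone without agonist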
Target sequence (P11229 whole entry, looked up): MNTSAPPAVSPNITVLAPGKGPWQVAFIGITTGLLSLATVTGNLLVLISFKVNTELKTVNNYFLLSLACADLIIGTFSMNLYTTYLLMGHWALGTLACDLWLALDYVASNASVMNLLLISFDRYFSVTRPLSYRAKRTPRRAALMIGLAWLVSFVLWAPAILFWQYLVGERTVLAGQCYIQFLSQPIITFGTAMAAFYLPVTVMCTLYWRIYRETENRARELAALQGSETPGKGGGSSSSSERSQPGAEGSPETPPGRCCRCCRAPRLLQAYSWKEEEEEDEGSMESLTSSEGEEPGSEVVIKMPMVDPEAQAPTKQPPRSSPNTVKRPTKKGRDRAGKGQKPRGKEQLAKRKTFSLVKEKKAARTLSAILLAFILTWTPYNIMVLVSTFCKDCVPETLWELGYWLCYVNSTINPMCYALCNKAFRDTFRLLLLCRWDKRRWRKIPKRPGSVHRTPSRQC
CHRM1 PAM: potentiates human M1 receptor response to acetylcholine; P11229; CHO-K1 hM1, Fluo-8 calcium fluorescence, ACh EC20; 0% = ACh EC20, 100% = maximal ACh; activation, % at 3 µM; 360,000 tested, 0.088% active; in the data active = activation above about 19%, passing the limit was not always enough
M1 ag: agonists of human M1 muscarinic receptor; P11229; CHO-K1 hM1, Fluo-8 calcium fluorescence, agonist mode; 0% DMSO, 100% acetylcholine EC100; activation, % at 3 µM; 360,000 tested, 0.33% active; AID 588814;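 active = activation above the run's mean compound activation plus 3 SD, cut at about 16% in these data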;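 note: peak over basal fluorescence ratio within a 140 s kinetic read after compound addition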
CHRM5 antagonist: blocks acetylcholine activation of human M5 receptor. P08912. inhibition, % at 3 µM. 360,000 tested, 0.59% active. CHO-hM5 cells, Fluo-8 calcium fluorescence, ACh EC80;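 active = inhibition above a per-plate cutoff, the mean of that plate's test compounds plus 3 SD, cut at about 27% in these data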;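 note: 0% = acetylcholine EC80 with DMSO and 100% = DMSO without agonist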
* = called active by the depositor; / = not tested or not shown. Shown are actives, neighbours in structure and some others; about 2% of the full set was active somewhere.

SMILES	M5 PAM	M5 ag	CHRM1 antagonist	CHRM1 PAM	M1 ag	CHRM5 antagonist
O=C(OCn1nnc2ccccc2c1=O)c1ccc(S(=O)(=O)N2CCOCC2)cc1	-5	-4	-4	5	-4	1
CC1CC2(CCCCC2)N2C(=O)C(=O)c3cccc1c32 (centres undefined)	-11	63*	-9	7	17*	-6
CC(=O)N(C)c1ccc(NC(=O)Nc2ccc(C)cc2)cc1	-19	2	17	-14	-3	3
CC1CN(C)C(C)CC1OC(=O)C(c1ccccc1)c1ccccc1 (centres undefined)	-29	-17	97*	-27	-8	68*
CC1(c2ccc3ccccc3c2)NC(=O)N(CC(=O)NCc2cccs2)C1=O (centres undefined)	-8	-1	-9	9	-7	6
O=C(NC1CCCCC1)C(c1ccnc2ccccc12)n1c(=O)c(-c2ccccc2)nc2ccccc21 (centres undefined)	4	3	/	/	/	-1
CCCn1cc(CN2CCCC(C(=O)c3cccc(OC(C)C)c3)C2)c(C)n1 (centres undefined)	-6	-9	39*	-28	-11	15
Cc1ccc(N2C(=O)[C@@H]3[C@H](C2=O)C2c4ccccc4C=NN2[C@@H]3C(=O)c2ccc(Cl)cc2)cc1 (some centres undefined)	-10	-3	-6	4	-6	27*
COc1ccccc1/C=N/NC(=O)c1ccc(CN2C(=O)c3cccc4cccc2c34)cc1	10	-1	-23	4	7	-9
CCCN(C)C1CN(Cc2cn(Cc3cccc(Cl)c3)nn2)S(=O)(=O)C1 (centres undefined)	-5	-1	/	/	/	2
COc1ccc(C(CNC(=O)Cc2ccc(-c3ccccc3)cc2)N(C)C)cc1 (centres undefined)	-3	-4	42*	-29	-11	-7
COc1ccccc1C(CNC(=O)C(C)(C)Oc1ccc(Cl)cc1)N1CCCC1 (centres undefined)	-32	-8	89*	-27	-8	72*
COC(=O)c1cc(NC(=S)NCc2ccc(Cl)cc2)cc(C(=O)OC)c1	-14	12	16	-4	15	29*
COC(=O)[C@@]1(Cc2ccccc2)[C@H]2C(=O)N(C)C(=O)[C@H]2[C@H]2CN=C(SCC(=O)c3ccccc3)N21	-1	0	102*	-32	-11	2
CC1C(=O)N(Cc2cn(CCC3OCCO3)nn2)CCS(=O)(=O)N1Cc1ccc(-c2ccc(Cl)c(Cl)c2)cc1 (centres undefined)	-3	5	17	-7	2	9
COc1ccc(CCN2CC(C(=O)NCc3cc(C)on3)CCC2=O)cc1 (centres undefined)	10	-1	-9	6	-3	-13
Cc1cccc(C2(c3cccc(C)c3)CC2C(=O)Nc2ccc([N+](=O)[O-])cc2O)c1 (centres undefined)	-21	2	25	-15	-3	33*
COc1ccc(C(CNC(=O)c2cccc(S(=O)(=O)N3CCCC3)c2)N2CCCC2)cc1 (centres undefined)	-1	-8	7	-7	-7	2
O=C(Nc1ccc(Cl)cc1)N(C1=NCCC1)c1ccc(OC(F)F)cc1	-11	5	14	-11	-2	27*
CCn1c(SCC(=O)N/N=C/c2ccccc2OCC(=O)O)nnc1-c1ccc(C)cc1	26*	7	-9	7	-5	37*
COCCNC(=O)C1(C)CCN(C(=O)c2cc(C)nn2C(C)(C)C)C1 (centres undefined)	1	1	-13	3	-2	-3
CCN(CC)CCNC(=O)Cn1ncc2ccccc2c1=O	20*	8	-16	22	-1	-11
CCSC1=NSC2=NC(=O)/C(=C\c3coc4ccccc4c3=O)C(=N)N12	-21	51*	61*	-27	87*	63*
COc1ccccc1Nc1nc(N)nc(CN2CCN(Cc3ccc4c(c3)OCO4)CC2)n1	0	-3	11	-6	-6	-1
COc1ccc2cc1Oc1ccc(cc1)C[C@H]1c3cc(c(OC)cc3CCN1C)Oc1c(OC)c(OC)cc3c1[C@H](C2)N(C)CC3	-9	0	91*	-25	-7	3
SMILES	M5 PAM	M5 ag	CHRM1 antagonist	CHRM1 PAM	M1 ag	CHRM5 antagonist
Cc1nn(C)cc1CN(C)C(=O)c1cc(-c2ccccc2)nc2ccc(Br)cc12	-26	-1	34*	-7	-1	23
O=C(NCc1ccc(F)cc1)c1cc(C2CCCN(C(=O)c3ccc4ccccc4c3)C2)on1 (centres undefined)	-3	0	8	-8	-3	2
O=C(CN1CCCC1=O)NC1CCCc2c1cnn2-c1cc(F)cc(F)c1 (centres undefined)	19*	4	-8	8	0	-7
Cn1cnc2c1c(=O)n(CC(O)CO)c(=O)n2C (centres undefined)	-5	-6	29*	-9	0	-6
COCC1CCN(C(=O)c2cc(COc3ccc(F)cc3Cl)on2)C1 (centres undefined)	-1	0	-14	1	-5	-5
COC(=O)CCc1c(C)[nH]c(=S)[nH]c1=O	11	0	-34	21*	8	-14
C#CCOCCOCCOCCNc1nc(N2CCN(C(=O)CCCCCCCCCCNC(=O)Cn3cc(CCCCCN)nn3)CC2)nc(N2CCN(C(=O)CCCCCCCCCCNC(=O)Cn3cc(CCCCCN)nn3)CC2)n1	-1	-10	39*	-35	-7	12
Cc1ccc(C)c(N2CCN(C(=O)COc3cc(=O)n(C)c4ccccc34)CC2)c1	-10	3	14	-7	0	3
O=C(Cc1ccc(S(=O)(=O)N2CCOCC2)s1)N1CCN(S(=O)(=O)c2cccc([N+](=O)[O-])c2)CC1	-9	-5	-6	10	-4	2
CCCNC(=O)COC(=O)c1cc(-c2ccc(OC)cc2)nc2ccccc12	-2	-5	-8	8	-7	7
FC(F)Oc1ccc(NC(=S)NC2CCSc3ccccc32)cc1 (centres undefined)	-18	0	87*	-24	0	43*
CC1c2cc3c(cc2CCN1C(=O)c1ccc(Cl)cc1)OCCCO3 (centres undefined)	-3	-5	8	-10	3	9
CC1(C(=O)NCc2ccccc2)CN(S(C)(=O)=O)CC(=O)N1Cc1cccc(C(F)(F)F)c1 (centres undefined)	-3	2	/	/	/	-4
O=C(Nc1cccc(-c2nc3ccccc3s2)c1)c1cc(=O)c2ccccc2o1	-2	-2	-6	4	-4	4
COc1cccc(-c2cnc(C(O)c3ccc(CN4CCCC4)cc3)[nH]2)c1 (centres undefined)	-3	-3	-12	10	-8	5
CCNC(=S)N/N=C/c1ccc(OCC(=O)Nc2ccc(OC)cc2)c(OC)c1	-18	2	39*	-16	-1	21
COc1ccc(NS(=O)(=O)c2cccc(NC(=O)c3ccc(Cl)nc3)c2)cc1	-18	5	24	-12	3	35*
Cc1ccsc1C(=O)OCC(=O)c1cc(C)n(C)c1C	-2	1	3	-1	-4	4
